Data set [1] is described as follows: Selectivity index, ratio of IC50 for cytotoxicity against mouse L929 cells to IC50 for antitrypanosomal activity against Trypanosoma brucei brucei 427 bloodstream forms. Format: toxicity, cell-based. The following applies: read-out: Ratio IC50.
Data set [2] can be described thus: Half life in mouse liver S9 subcellular fraction. Format: ADME. The essentials:
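Metabolic stability: compounds incubated 1 h with CD-1 mouse liver S9 subcellular fractions; half-life derived.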

In the next data set the test system is Mus musculus. As to the kind of experiment: Time duration during which drug level in brain stays at or above MIC for antitrypanosomal activity against Trypanosoma brucei brucei TREU 667 infected in Webster mouse at 25 mg/kg, po bid. Format: ADME, organism-based. As to conditions: in vivo.
The subject of data set [3] is Trypanosoma brucei brucei. Briefly: Antitrypanosomal activity against Trypanosoma brucei brucei TREU 667 infected in Swiss Webster mouse assessed as infection cure rate at 200 mg/kg, po qd for 5 days. It is filed as functional.
Data set [4] is described as follows: Selectivity index, ratio of IC50 for cytotoxicity against human MRC5 cells to IC50 for antitrypanosomal activity against Trypanosoma brucei brucei 427 bloodstream forms. The following applies: read-out: Ratio IC50. Format: toxicity, cell-based. The essentials:
(§1)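 IC50 for growth inhibition of T. b. brucei 427, with cytotoxicity measured against human lung fibroblasts (MRC-5). Means of two or more independent experiments. Selectivity index is MRC-5 IC50 over T. b. brucei IC50.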

Data set [5] relates to Trypanosoma brucei brucei. As to the kind of experiment: Antitrypanosomal activity against Trypanosoma brucei brucei TREU 667 infected in Swiss Webster mouse assessed as infection cure rate at 25 mg/kg, po qd for 7 days starting 21 days post-infection (reference value: 0%). It is filed as functional.
The subject of data set [6] is Trypanosoma brucei brucei. Briefly: Antitrypanosomal activity against Trypanosoma brucei brucei 427 bloodstream forms. Format: functional, organism-based. An outline of the steps: as §1
Data set [7] can be described thus: Ratio of drug level in brain to plasma in CD1 mouse at 78 mg/kg, po after 0.25 to 24 hrs by LC-MS/MS method. The following applies: read-out: BPR. Format: ADME, organism-based.
A short description of data set [8]: Apparent permeability in MDCK2-MDR1 cells at 3 uM incubated over 150 mins at 37 degC by LC-MS/MS method. Format: ADME, cell-based, Canis lupus familiaris. As to conditions: dog, MDCK-MDR1. The essentials: (§2)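 MDCK-MDR1 monolayer, apical-to-basolateral transport of compound at 3 μM, run with and without P-gp inhibitor GF120918 (2 μM). Apparent permeability (Papp) recorded; absorption quotient AQ = (Papp+918 − Papp)/Papp+918. Propranolol served as CNS-positive reference.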

Data set [9] can be described thus: Absorption quotient in MDCK2-MDR1 cells assessed as (Papp + GF120918 - Papp)/(Papp + GF120918) ratio at 3 uM incubated over 150 mins at 37 degC in presence of P-gp inhibitor GF120918 by LC-MS/MS method. It is filed as ADME, cell-based, Canis lupus familiaris. The following applies: dog, mdck-mdr1, 2.5 h. An outline of the steps:
as §2

The subject of data set [10] is Trypanosoma brucei brucei. Briefly: Antitrypanosomal activity against Trypanosoma brucei brucei TREU 667 infected in Swiss Webster mouse assessed as infection cure rate at 10 mg/kg, ip administered as single dose on day 4 post-infection (reference value: 0%). It is filed as functional. An outline of the steps: (§3)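 CNS (stage 2) model: mice infected with T. b. brucei TREU 667. Berenil given as a single i.p. dose of 10 mg/kg on day 4 or on day 21 post-infection. Cure rate and mean relapse time recorded against vehicle-treated controls.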

The test system of data set [11] is Trypanosoma brucei brucei. Briefly: Antitrypanosomal activity against Trypanosoma brucei brucei TREU 667 infected in Swiss Webster mouse assessed as infection cure rate at 10 mg/kg, ip administered as single dose on day 21 post-infection (reference value: 0%). Format: functional. An outline of the steps:
as §3

The subject of data set [12] is Trypanosoma brucei brucei. Briefly: Antitrypanosomal activity against Trypanosoma brucei brucei TREU 667 infected in Swiss Webster mouse assessed as mean relapse time at 10 mg/kg, ip administered as single dose on day 21 post-infection (reference value: 31 days). It is filed as functional. An outline of the steps:
as §3

As usually defined, the IC50 is the midpoint of a concentration-inhibition curve. A high value points to a need for much substance. As usually defined, the Papp A→B is the apparent permeability from the apical to the basolateral side of a cell layer.

Converted amounts (≈) assume the structure as drawn.

Regarding `CN1CC(OCc2ccc(OCc3ccccc3)cc2)Cn2nc([N+](=O)[O-])cc21` (stereo not given), in [1], the selectivity ratio was above 3.3. The compound also returned a t1/2 in data set [2] of 38 min.
Regarding `O=C(Nc1ccc2c(c1)B(O)OC2)c1ccc(F)cc1C(F)(F)F`, in the data set with Mus musculus, the Time amounted to 12 h.
With `O=[N+]([O-])c1cn2c(n1)SC(COCc1ccc(OCc3ccccc3)cc1)C2` (stereo not given), in data set [1], the selectivity ratio is above 22. The t1/2 in [2] was 67 min.
As to `CC1(COCc2ccc(OCc3ccccc3)cc2)Cn2cc([N+](=O)[O-])nc2[S+]1[O-]` (stereo not given), the selectivity ratio in [1] is above 77. Moreover, the t1/2 in data set [2] was determined as 50 min.
`O=[N+]([O-])c1cn2c(n1)[S+]([O-])CC(OCc1ccc(OC(F)(F)F)cc1)C2` (stereo not given): the selectivity ratio in data set [1] was above 63.
With `CSc1ccc(OCc2ncc([N+](=O)[O-])n2C)cc1` [FEXINIDAZOLE], the Activity in data set [3] came out at 88%.
As for `O=[N+]([O-])c1cn2c(n1)[S+]([O-])CC(OCc1ccc(-c3ccc(OC(F)(F)F)cc3)cn1)C2` (stereo not given), the selectivity ratio in data set [4] is above 500.
As for `COc1ccc(-c2ccc(O[C@@H]3COc4nc([N+](=O)[O-])cn4C3)nc2)cn1`, the selectivity ratio in [1] was above 3.7.
In the case of `O=[N+]([O-])c1cn2c(n1)OC[C@@H](Oc1cc(-c3ccc(C(F)(F)F)nc3)ccn1)C2`, the selectivity ratio in data set [1] was above 3.6.
As for `CC1(C)OB(O)c2cc(NC(=O)c3ccc(F)cc3C(F)(F)F)ccc21` [ACOZIBOROLE], the Time with Mus musculus is 24 h. Also, in data set [5], the Activity is reported as 100%. In data set [6], this compound yielded an IC50 of 0.29 µg/mL (≈ 0.79 µM).
As for `O=[N+]([O-])c1cn2c(n1)OC[C@@H](NCc1ccc(OC(F)(F)F)cc1)C2`, in data set [1], the selectivity ratio is above 13. Besides, the Kp in data set [7] fell in the range of 2 to 3.
As for `O=[N+]([O-])c1cn2c(n1)S(=O)(=O)CC(OCc1ccc(OCc3ccccc3)cc1)C2` (stereo not given), the selectivity ratio in [1] was above 303. The Papp A→B at 2.5 h, 3 µM in data set [8] was 3.69 ×10⁻⁶ cm/s.
The corresponding values for `O=[N+]([O-])c1cn2c(n1)OCC(COc1ccc(-c3ccc(C(F)(F)F)cc3)nc1)C2` (stereo not given) are above 36 and 11.7 ×10⁻⁶ cm/s.
Turning to `O=[N+]([O-])c1cn2c(n1)S(=O)(=O)CC(OCc1ccc(OC(F)(F)F)cc1)C2` (stereo not given), in data set [1], the selectivity ratio is above 11.
Take `O=[N+]([O-])c1cn2c(n1)OC[C@@H](OCC#Cc1ccc(-c3ccc(C(F)(F)F)cc3)cn1)C2`: the selectivity ratio in [1] was above 19. The Papp A→B at 2.5 h, 3 µM in data set [8] worked out at 3.5 ×10⁻⁶ cm/s.
As to `O=[N+]([O-])c1cn2c(n1)[S@+]([O-])C[C@@H](OCc1ccc(OC(F)(F)F)cc1)C2`, the selectivity ratio in data set [1] is above 143.
With `O=[N+]([O-])c1cn2c(n1)[S+]([O-])CC(OCc1ccc(OCc3ccccc3)cc1)C2` (stereo not given), the selectivity ratio in data set [1] was above 667.
With `CC1(COCc2ccc(OCc3ccccc3)cc2)Cn2cc([N+](=O)[O-])nc2S1` (stereo not given), in data set [9], the Ratio was 0. Further, the selectivity ratio in data set [1] is above 4.5. Moreover, the t1/2 in data set [2] is reported as 31 min.
Take `O=[N+]([O-])c1cn2c(n1)OC[C@@H](OCCCc1ccc(-c3ccc(Oc4ccc(C(F)(F)F)cc4)cc3)cc1)C2`: in data set [1], the selectivity ratio was above 43.
`O=[N+]([O-])c1cn2c(n1)OCC(COc1ccc(-c3ccc(OC(F)(F)F)cc3)nc1)C2` (stereo not given): the selectivity ratio in data set [1] is above 12. In data set [8], the Papp A→B at 2.5 h, 3 µM stood at 7.4 ×10⁻⁶ cm/s.
Consider `CC(=O)NCC(=O)O.CC(=O)NCC(=O)O.N=C(N)c1ccc(/N=N/Nc2ccc(C(=N)N)cc2)cc1` [DIMINAZENE DIACETURATE], for which the Activity was 100% in [10] and 0% in data set [11]. The Time in data set [12] worked out at 41 days.

The values above are taken from ChEMBL document CHEMBL4177714, “Assessment of a pretomanid analogue library for African trypanosomiasis: Hit-to-lead studies on 6-substituted 2-nitro-6,7-dihydro-5H-imidazo[2,1-b][1,3]thiazine 8-oxides” (Bioorg Med Chem Lett, 2018).
